Shown is part of a subset that was picked to be rich in hits.
A1 apoptosis 2 – A1 inhibitors via caspase activation, primary screen, cell-based, luminescence, HTS, two replicates; MEF A1-2A-BIM cells, caspase-Glo luminescence, 3 h; percent of clofoctol response, DMSO zero; caspase activation, % (concentration not given with the values); 24,000 tested, under 10 active; in the data active means caspase activation above about 5.9%
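System: mouse embryonic fibroblasts co-expressing A1 and BIM (A1-2A-BIM), primed for A1 dependence; amount: 2500 cells/well; doses: 50 nL pinned compound; schedule: cells settled overnight, compound exposure 3 h at 37 °C, 5% CO2; detection: Caspase-Glo 3/7 luminescence, 1 h at room temperature; read-out: Caspase-3/7 activation, seen as rise in luminescence signal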
T cruzi HTS – inhibitors of intracellular Trypanosoma cruzi, primary screen, cell-based, plate reader, single point, set 2; intracellular Trypanosoma cruzi in host cells; activity score (inhibition), % at 5.01 µM; 4.9% of 22,000 active; in the data active means activity score above about 55%;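 further: parasites and compound incubated about four days before reading; 0% = median of neutral control wells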
INS-1E ATP HTS – protection of INS-1E cells from cytokine death, primary screen, ATP luminescence, single point; INS-1E cytokine-induced death, 48 h; normalised: neutral wells 0, positive control 100; protection from cytokine-induced ATP loss, % at 10 µM; 0.1% of 20,000 active; AID 488910, 2010;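 active means mean replicate protection from cytokine-induced ATP loss at least 50% and at least 75% of replicates each reaching 50%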
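Assay system: INS-1E rat insulinoma cells. Amount: 8000 cells per well. Medium: phenol-red-free RPMI with 5% fetal bovine serum. Reagent: IL-1β, TNF-α and IFN-γ cytokine mix. Doses: one compound concentration, pin transfer. Schedule: 48 h co-treatment, 10 min post-lysis read. Detection: CellTiter-Glo luminescence measuring cellular ATP.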
Starred values were filed as active, the others as inactive; . = not tested or not shown.

SMILES	A1 apoptosis 2	T cruzi HTS	INS-1E ATP HTS
COc1ccc(CN(C)C[C@@H]2Oc3ccc(NC(=O)Nc4cccc5ccccc45)cc3CC(=O)N([C@@H](C)CO)C[C@@H]2C)cc1	2	28	0
C[C@@H]1CN([C@@H](C)CO)C(=O)c2cc(NS(=O)(=O)c3ccc(F)cc3)ccc2O[C@@H]1CN(C)Cc1ccc(C(=O)Nc2ccccc2N)cc1	.	31	17
C[C@@H]1CN([C@H](C)CO)C(=O)c2cccc(NC(=O)c3nc4ccccc4s3)c2O[C@H]1CN(C)CC1CCCCC1	0	58*	-8
O=C(N/N=C/c1cccnc1Br)c1ccccc1O	.	-13	-30
Cc1ccc(/C=N/NC(=O)c2ccccn2)o1	-4	2	-3
O=C(NO)c1ccc(C(=O)N/N=C/c2ccc(OCCO)cc2)cc1	.	-12	-1
O=C(N/N=C/c1cccc2ccccc12)c1ccccn1	-6	-16	4
COc1cc(Cl)c(/C=N/NC(=O)c2ccccn2)c(Cl)c1OC	-10	-15	5
COc1ccc(S(=O)(=O)N(C)C[C@@H]2Oc3c(NC(=O)NC4CCCCC4)cccc3C(=O)N([C@@H](C)CO)C[C@H]2C)cc1	0	13	6
C[C@@H]1CN([C@H](C)CO)C(=O)Cc2cc(NC(=O)Nc3ccc(C(F)(F)F)cc3)ccc2O[C@H]1CN(C)Cc1ccncc1	1	-10	16
Cc1ccc(S(=O)(=O)Nc2ccc3c(c2)CC(=O)N([C@@H](C)CO)C[C@@H](C)[C@@H](CN(C)Cc2ccc(C(=O)Nc4ccccc4N)cc2)O3)cc1	-1	63*	0
C[C@H]1CN([C@@H](C)CO)C(=O)Cc2cc(NC(=O)NC3CCCCC3)ccc2O[C@H]1CN(C)Cc1ccc(C(=O)Nc2ccccc2N)cc1	-2	67*	3
COCCCNC(=O)[C@@]1(Cc2ccccc2I)c2ccccc2C(=O)N(Cc2ccccc2OC)[C@H]1c1ccc(CO)cc1	0	.	.
CCN(CC)c1ccc(/C=N/NC(=O)CCCCCCC(=O)Nc2ccccc2O)c(O)c1	0	66*	-8
C[C@@H]1CN([C@H](C)CO)C(=O)c2cccc(NC(=O)NC3CCCCC3)c2O[C@H]1CN(C)CC1CCCCC1	-1	83*	-57
C[C@@H]1CN([C@H](C)CO)C(=O)c2cccc(NC(=O)Nc3cccc4ccccc34)c2O[C@@H]1CN(C)Cc1ccc(-c2ccccc2)cc1	.	61*	-19
COc1ccc(S(=O)(=O)N(C)C[C@H]2Oc3c(NC(=O)c4ccc(-c5nccs5)cc4)cccc3C(=O)N([C@H](C)CO)C[C@H]2C)cc1	.	32	9
Cc1noc(C)c1S(=O)(=O)Nc1ccc2c(c1)CC(=O)N([C@H](C)CO)C[C@H](C)[C@@H](CN(C)Cc1ccc(C(=O)Nc3ccccc3N)cc1)O2	-1	.	.
[N-]=[N+]=NCc1ccccc1C[C@@]1(C(=O)NCc2ccccc2)N=C(c2ccc(OCCCO)cc2)O[C@@H]1c1ccccc1	0	.	.
C[C@@H]1CN([C@@H](C)CO)C(=O)Cc2cc(NC(=O)Nc3cccc4ccccc34)ccc2O[C@@H]1CN(C)Cc1ccc2c(c1)OCO2	0	53	-16
C[C@@H]1CN([C@@H](C)CO)C(=O)c2cccc(NC(=O)Nc3ccc(C(F)(F)F)cc3)c2O[C@@H]1CN(C)Cc1ccc(Cl)c(Cl)c1	0	79*	-31
O=C(CCCCC(=O)N/N=C/c1cccs1)NO	.	15	6
O=C(CCCCCCC(=O)Nc1ccccc1O)N/N=C/c1ccoc1	.	-3	4
O=C(CCCCCC(=O)Nc1ccccc1O)N/N=C/c1ccccc1O	0	.	.
COc1ccc(S(=O)(=O)N(C)C[C@H]2Oc3ccc(NS(=O)(=O)c4ccc(Cl)cc4)cc3CC(=O)N([C@@H](C)CO)C[C@H]2C)cc1	1	62*	-6
SMILES	A1 apoptosis 2	T cruzi HTS	INS-1E ATP HTS
C[C@@H]1CCCCO[C@@H](CN(C)Cc2ccncc2)[C@@H](C)CN([C@@H](C)CO)C(=O)c2cc(NC(=O)Nc3ccc(C(F)(F)F)cc3)ccc2O1	0	.	.
COc1ccc(C#Cc2ccc3c(c2)[C@]2(C(=O)N3)[C@H](C(=O)O)[C@H]3C(=O)O[C@H](c4ccccc4)[C@H](c4ccccc4)N3[C@@H]2c2ccc(OCCO)cc2)cc1	-1	.	.
C[C@@H]1CN([C@@H](C)CO)C(=O)Cc2cc(NC(=O)Nc3ccc4c(c3)OCO4)ccc2O[C@@H]1CN(C)Cc1ccc(Oc2ccccc2)cc1	.	65*	-22
COc1ccc(S(=O)(=O)N(C)C[C@@H]2Oc3ccc(NS(=O)(=O)c4ccc(Cl)cc4)cc3CC(=O)N([C@@H](C)CO)C[C@@H]2C)cc1	1	-38	3
C[C@@H]1CN([C@H](C)CO)C(=O)c2cc(NC(=O)Nc3ccc(C(F)(F)F)cc3)ccc2O[C@@H](C)CCCCO[C@H]1CN(C)Cc1ccc(C(F)(F)F)cc1	1	.	.
C[C@@H]1CN([C@@H](C)CO)C(=O)c2cccc(NC(=O)c3nc4ccccc4s3)c2O[C@@H]1CN(C)CC1CCCCC1	.	76*	-48
C[C@H]1CN([C@@H](C)CO)C(=O)c2cc(NC(=O)Nc3ccc(C(F)(F)F)cc3)ccc2O[C@H]1CN(C)CC1CCCCC1	1	73*	-95
Cc1[nH]cnc1/C=N/NC(=O)c1ccccc1O	-4	-5	-5
O=C(CCCCCC(=O)N/N=C/c1cc(Br)cs1)NO	1	.	.
O=C(CCCCCC(=O)N/N=C/c1ccc(Br)cc1)NO	0	.	.
C[C@H]1CN([C@@H](C)CO)C(=O)c2cccc(NC(=O)c3ccncc3)c2O[C@H]1CN(C)CC1CCCCC1	0	57*	4
Cc1ccc(S(=O)(=O)N[C@H](C(=O)NCCn2cc(CN3C(=O)COC[C@H]3c3ccccc3)nn2)C(C)C)cc1	1	.	.
C[C@H](CO)N1C[C@H](C)[C@H](CN(C)Cc2ccc(Oc3ccccc3)cc2)Oc2ccc(NC(=O)Nc3ccccc3)cc2CC1=O	.	0	-10
C[C@@H]1CN([C@@H](C)CO)C(=O)Cc2cc(NS(=O)(=O)c3ccccc3)ccc2O[C@@H]1CN(C)Cc1ccc(-c2ccccc2)cc1	.	58*	-27
COc1ccc(NC(=O)Nc2ccc3c(c2)C(=O)N([C@H](C)CO)C[C@H](C)[C@H](CN(C)Cc2ccc(C(=O)Nc4ccccc4N)cc2)O3)cc1	2	17	-9
COc1ccc(CN(C)C[C@@H]2OCCCC[C@H](C)Oc3ccc(NS(=O)(=O)c4ccc(Cl)cc4)cc3C(=O)N([C@@H](C)CO)C[C@@H]2C)cc1	0	.	.
C[C@H]1CN([C@@H](C)CO)C(=O)c2cccc(NS(=O)(=O)c3ccccc3)c2O[C@H]1CN(C)CC1CC1	-1	-3	0
C[C@H]1CN([C@@H](C)CO)C(=O)Cc2cc(NC(=O)Cc3cn(C)c4ccccc34)ccc2O[C@H]1CN(C)Cc1ccc(C(=O)Nc2ccccc2N)cc1	.	66*	12
